Reference: publication PMC3070847 (Bioorganic & medicinal chemistry letters, 2011)

What follows are molecules tested against HIV-1 IN (Human immunodeficiency virus type 1 group M subtype B, UniProt P04585) (assay: Biochemical gel assay of HIV-1 IN). Details: IN IC50 3'-P, 3' processing function.
Outline: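 Recombinant HIV-1 integrase was used as the enzyme in the biochemical evaluation.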
In the case of `CCc1c(C(=O)c2ccccc2)n(COCc2ccccc2)c(=O)n(O)c1=O` [Compound 17], the IC50 is reported as greater than 111 µM. `CCc1c(C(=O)c2ccccc2)n(COCc2ccc(F)cc2)c(=O)n(O)c1=O` [Compound 18] gave an IC50 greater than 111 µM. `CCc1c(C(=O)c2cc(C)cc(C)c2)n(COCc2ccc(F)cc2)c(=O)n(O)c1=O` [Compound 19] showed an IC50 greater than 111 µM. With `CCc1c(C(=O)c2cc(C)cc(C)c2)n(COCc2ccccc2)c(=O)n(O)c1=O` [Compound 20] the IC50 was greater than 111 µM. Molecule `CCc1c(C(=O)c2ccccc2)n(COCCc2ccc(F)cc2)c(=O)n(O)c1=O` [Compound 21] has an IC50 greater than 111 µM. `CCc1c(C(=O)c2cc(C)cc(C)c2)n(COCCc2ccc(F)cc2)c(=O)n(O)c1=O` [Compound 22] was tested, and the IC50 was greater than 111 µM. For `CCOCn1c(C(=O)c2ccccc2)c(CC)c(=O)n(O)c1=O` [Compound 23], the IC50 was greater than 111 µM. In the case of `CCOCn1c(C(=O)c2cc(C)cc(C)c2)c(CC)c(=O)n(O)c1=O` [Compound 24], the IC50 is reported as greater than 111 µM.
